Results as given in ChEMBL document CHEMBL1123801, “Synthesis and antifungal activity of new 1-vinylimidazoles” (1987).
In brackets after ≈: the same amount, converted by molar mass.

system: Aspergillus fumigatus; assay: Minimum inhibitory concentration (MIC) against Aspergillus fumigatus; assay type: functional; details: not given
In short: (§1)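 Broth microdilution in Sabouraud's glucose broth. Final inocula 1×10^5 cells/mL for the yeast (C. albicans) and 1×10^5 conidia/mL for the mold (A. fumigatus) and the dermatophyte (T. asteroides). MIC read as the fungistatic end point. Lowest value of duplicated experiments.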

SMILES | MIC [µg/mL]
CC(c1ccccc1)(n1ccnc1)n1ccnc1 | > 100
C=C(c1cc(Cl)ccc1OC(C)C)n1ccnc1 | 0.8 (≈ 3.04 µM)
C/C=C(\c1cc(Cl)ccc1OCCC)n1ccnc1 | 1.6 (≈ 5.78 µM)
C/C(CN(C)C)=C(/c1ccccc1OCC(C)C)n1ccnc1 | > 100
CC(c1cccc(OCc2ccc(Cl)cc2)c1)(n1ccnc1)n1ccnc1 | > 100
C=C(c1ccccc1OCCc1ccc(Cl)cc1)n1ccnc1 | 0.4 (≈ 1.23 µM)
CC(C)COc1ccccc1/C(=C/CN(C)c1ccccc1)n1ccnc1 | 6.3 (≈ 17.4 µM)
C=C(c1cc(Cl)ccc1OCC(C)C)n1ccnc1 | 0.8 (≈ 2.89 µM)
C=C(c1cc(Cl)ccc1OCCC(C)C)n1cncn1 | > 100
CCC(CC)=C(c1cc(Cl)ccc1OCCC(C)C)n1cncn1 | > 100
C=C(c1ccccc1)n1ccnc1 | > 100

system: Candida albicans; assay: Minimum inhibitory concentration (MIC) against Candida albicans; assay type: functional; details: not given; in short: as §1

SMILES | MIC [µg/mL]
CC(c1ccccc1)(n1ccnc1)n1ccnc1 | > 100
C=C(c1cc(Cl)ccc1OC(C)C)n1ccnc1 | 50 (≈ 190 µM)
C/C=C(\c1cc(Cl)ccc1OCCC)n1ccnc1 | 25 (≈ 90.3 µM)
C/C(CN(C)C)=C(/c1ccccc1OCC(C)C)n1ccnc1 | > 100
CC(c1cccc(OCc2ccc(Cl)cc2)c1)(n1ccnc1)n1ccnc1 | > 100
C=C(c1ccccc1OCCc1ccc(Cl)cc1)n1ccnc1 | 25 (≈ 77 µM)
CC(C)COc1ccccc1/C(=C/CN(C)c1ccccc1)n1ccnc1 | 12.5 (≈ 34.6 µM)
C=C(c1cc(Cl)ccc1OCC(C)C)n1ccnc1 | 50 (≈ 181 µM)
C=C(c1cc(Cl)ccc1OCCC(C)C)n1cncn1 | > 100
CCC(CC)=C(c1cc(Cl)ccc1OCCC(C)C)n1cncn1 | > 100
C=C(c1ccccc1)n1ccnc1 | > 100

system: not listed separately; assay: (§2) Minimum inhibitory concentration against Trichophyton asteroides; assay type: functional; details: Trichophyton benhamiae; in short: as §1

SMILES | MIC [µg/mL]
CC(c1ccccc1)(n1ccnc1)n1ccnc1 | > 100

system: Trichophyton benhamiae; assay: as §2; assay type: functional; details: not given; in short: as §1

SMILES | MIC [µg/mL]
C=C(c1cc(Cl)ccc1OC(C)C)n1ccnc1 | 0.1 (≈ 0.381 µM)
C/C=C(\c1cc(Cl)ccc1OCCC)n1ccnc1 | 0.1 (≈ 0.361 µM)
C/C(CN(C)C)=C(/c1ccccc1OCC(C)C)n1ccnc1 | 25 (≈ 79.8 µM)
C=C(c1ccccc1OCCc1ccc(Cl)cc1)n1ccnc1 | 0.1 (≈ 0.308 µM)
CC(C)COc1ccccc1/C(=C/CN(C)c1ccccc1)n1ccnc1 | 0.1 (≈ 0.277 µM)
C=C(c1cc(Cl)ccc1OCC(C)C)n1ccnc1 | 0.1 (≈ 0.361 µM)
C=C(c1cc(Cl)ccc1OCCC(C)C)n1cncn1 | 0.8 (≈ 2.74 µM)
CCC(CC)=C(c1cc(Cl)ccc1OCCC(C)C)n1cncn1 | 0.8 (≈ 2.3 µM)
C=C(c1ccccc1)n1ccnc1 | 100 (≈ 587 µM)

system: Candida albicans; assay: Inhibition of pseudomycelium formation of Candida albicans.; assay type: functional; details: read-out: MEC
In short: (§3)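 C. albicans KE-2 (clinical isolate), final inoculum 1×10^6 yeast cells/mL in EMEM with 20% calf serum. Compounds serially diluted by the microtiter dilution system used for MICs. After incubation, wells Giemsa-stained (5% in phosphate buffer) and examined microscopically. MEC (μg/mL) = lowest concentration preventing typical pseudomycelium formation. Lowest value of duplicated experiments.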

SMILES | minimal effective concentration [µg/mL]
C=C(c1cc(Cl)ccc1OC(C)C)n1ccnc1 | 5
C/C=C(\c1cc(Cl)ccc1OCCC)n1ccnc1 | 0.63
C/C(CN(C)C)=C(/c1ccccc1OCC(C)C)n1ccnc1 | 1.25
CC(C)COc1ccccc1/C(=C/CN(C)c1ccccc1)n1ccnc1 | 5
C=C(c1cc(Cl)ccc1OCC(C)C)n1ccnc1 | 1.25
C=C(c1cc(Cl)ccc1OCCC(C)C)n1cncn1 | 20
CCC(CC)=C(c1cc(Cl)ccc1OCCC(C)C)n1cncn1 | 1.25
C=C(c1ccccc1)n1ccnc1 | > 20

system: Candida albicans; assay: Inhibitory effect on pseudomycelium formation of candida albicans.; assay type: functional; details: read-out: MEC; in short: as §3

SMILES | minimal effective concentration [µg/mL]
C=C(c1ccccc1OCCc1ccc(Cl)cc1)n1ccnc1 | 1.25

system: not listed separately; assay: Minimum inhibitory concentration against Aspergillus fumigatus; assay type: functional, trichophyton asteroides; details: Trichophyton benhamiae; in short: as §1

SMILES | MIC [µg/mL]
CC(c1cccc(OCc2ccc(Cl)cc2)c1)(n1ccnc1)n1ccnc1 | > 100
